The values below come from ChEMBL document CHEMBL1127414 (J Med Chem, 1994).

In brackets after ≈: the same amount, converted by molar mass. Activity calls are given as the source filed them. The calls are words filed in the database; no cut-off is given here. A value given as a limit tells only on which side of the number the result lay.

For experiment [1], the target named is T1, Squalene synthase (Mus musculus) (UniProt P53798).
T1 sequence (whole entry): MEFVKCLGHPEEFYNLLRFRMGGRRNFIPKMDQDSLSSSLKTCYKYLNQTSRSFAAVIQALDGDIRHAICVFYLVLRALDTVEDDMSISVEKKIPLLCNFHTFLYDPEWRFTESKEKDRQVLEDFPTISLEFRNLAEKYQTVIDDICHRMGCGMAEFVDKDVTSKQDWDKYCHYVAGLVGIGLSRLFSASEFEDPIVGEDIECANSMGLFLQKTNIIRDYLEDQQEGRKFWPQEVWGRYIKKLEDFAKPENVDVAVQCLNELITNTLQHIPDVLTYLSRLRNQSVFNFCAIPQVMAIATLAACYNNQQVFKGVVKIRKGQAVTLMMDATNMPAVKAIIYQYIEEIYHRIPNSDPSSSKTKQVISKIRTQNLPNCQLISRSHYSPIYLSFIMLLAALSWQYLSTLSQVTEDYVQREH
Description: Tested for the effective dose required for the incorporation of [5-3H]-mevalonolactone into cholesterol by in vivo mouse assay by peroral administration. It is filed as functional, organism-based. A digest of the protocol: (§1)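 Female Swiss Webster mice (~25 g), six per group, dosed po by gavage with inhibitor suspended in 5% emulphor. 30 min later, 0.5 μCi/mouse [5-3H]mevalonolactone in saline given sc. Livers removed 30 min after that and saponified in KOH/EtOH overnight at 55 °C, then petroleum-ether extracted. Nonsaponifiable dpm counted. Compounds first tested at a single dose (typically 12 or 24 mg/kg).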

The target in experiment [2] is T2, Squalene synthase (Rattus norvegicus) (UniProt Q02769).
T2 sequence (whole entry): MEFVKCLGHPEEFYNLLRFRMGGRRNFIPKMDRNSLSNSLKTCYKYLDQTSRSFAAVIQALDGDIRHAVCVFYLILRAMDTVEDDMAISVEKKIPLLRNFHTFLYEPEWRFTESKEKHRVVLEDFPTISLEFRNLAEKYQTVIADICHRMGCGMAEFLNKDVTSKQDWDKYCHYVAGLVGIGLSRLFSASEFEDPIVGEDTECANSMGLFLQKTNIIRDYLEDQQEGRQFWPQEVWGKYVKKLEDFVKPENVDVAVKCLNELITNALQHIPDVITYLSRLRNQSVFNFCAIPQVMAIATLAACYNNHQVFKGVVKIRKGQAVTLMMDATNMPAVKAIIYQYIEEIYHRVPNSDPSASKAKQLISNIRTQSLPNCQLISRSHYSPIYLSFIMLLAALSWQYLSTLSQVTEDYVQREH
As to the kind of experiment: concentration required to inhibit rat liver squalene synthase enzyme relative to control (L-694,599). The method in brief: (§2)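 Enzyme from rat liver. […] Inhibitors added in DMSO (0.3% final) as 3-fold serial dilutions, usually up to 30 ng/mL (about 40 nM). IC50 read from % inhibition vs log concentration.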

For experiment [3], the system named is Mus musculus. As to the kind of experiment: Tested for its ability to inhibit the incorporation of [5-3H]-mevalonolactone into cholesterol by in vivo mouse assay by peroral administration at a dose of 6 mg/kg. It is filed as functional. The following applies: route oral. A digest of the protocol:
as §1

The subject of experiment [4] is HepG2. Description: Concentration required to inhibit cholesterol synthesis in Hep G2 cells relative to control (IC50 of L-694,599). In kind it is functional, Homo sapiens. A digest of the protocol:
(§3)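 Hep G2 cells held 2 days in lipoprotein-depleted FBS to stimulate sterol synthesis, then given inhibitor in serum-free medium for 2 h. 15 μCi [5-3H]mevalonate (0.2 mCi/mmol) added for 1 h. Cells washed and saponified, and radioactivity counted by scintillation.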

Experiment [5] has as its system Mus musculus. As to the kind of experiment: (§4) Tested for its ability to inhibit the incorporation of [5-3H]-mevalonolactone into cholesterol by in vivo mouse assay by peroral administration at a dose of 40 mg/kg. It is filed as ADME, organism-based. Further details: dose 40 mg/kg, route oral. Conditions: po. A digest of the protocol: as §1
In experiment [6] the test system is HepG2. Description: Concentration required to inhibit cholesterol synthesis in Hep G2 cells. It is filed as functional, cell-based. Conditions: Homo sapiens. A digest of the protocol:
as §3

The target in another experiment is T3, Squalene synthase (Rattus norvegicus, UniProt Q02769).
T3 sequence (Q02769 whole entry): T2 sequence (whole entry)
As to the kind of experiment: Tested for inhibition against squalene synthase enzyme in rat liver.

In the next experiment the test system is Aspergillus fumigatus. As to the kind of experiment: Concentration required to inhibit growth of MF 4839 strain of Aspergillus fumigatus. In kind it is functional. A digest of the protocol:
(§5)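 Broth microdilution against a panel of clinically relevant fungal strains. Read-out was the minimum fungicidal concentration in μg/mL.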

Experiment [7] addresses T2, Squalene synthase (Rattus norvegicus). Description: Concentration required to inhibit rat liver squalene synthase enzyme relative to control (L-694,599). A digest of the protocol: as §2
Experiment [8] has as its system Candida albicans. As to the kind of experiment: Concentration required to inhibit growth of MY 1055 strain of Candida albicans. It is filed as functional. A digest of the protocol:
as §5

In a further experiment the test system is Candida tropicalis. As to the kind of experiment: Concentration required to inhibit growth of MY 1012 strain of Candida tropicalis. It is filed as functional. The method in brief:
as §5

Experiment [9] has as its system squalene synthase (Saccharomyces cerevisiae). Description: Compound required to inhibit 50% activity of yeast squalene synthase enzyme relative to control (L-694,599).
In experiment [10] the test system is Candida albicans. Description: Concentration required to inhibit growth of MY 1750 strain of Candida albicans. It is filed as functional. The method in brief: as §5
For the next experiment, the system named is Trichophyton benhamiae. Description: Concentration required to inhibit growth of MF 4864 strain of Trichophyton mentagrophytes. In kind it is functional, Arthroderma benhamiae. The method in brief: as §5
The subject of a further experiment is Candida parapsilosis. Description: Concentration required to inhibit growth of MY 1010 strain of Candida parapsilosis. It is filed as functional. The following applies: Lodderomyces parapsilosis. A digest of the protocol:
as §5

Experiment [11] concerns Cryptococcus neoformans. Description: Concentration required to inhibit growth of MY 1051 strain of Cryptococcus neoformans. It is filed as functional. The method in brief: as §5
For experiment [12], the system named is Cryptococcus neoformans. Description: Concentration required to inhibit growth of MY 2061 strain of Cryptococcus neoformans. In kind it is functional. A digest of the protocol:
as §5

Experiment [13] has as its system Mus musculus. The experiment is described as §4. In kind it is functional. The following applies: route oral. A digest of the protocol:
as §1

Experiment [14] relates to Mus musculus. As to the kind of experiment: Tested for its ability to inhibit the incorporation of [5-3H]-mevalonolactone into cholesterol by in vivo mouse assay by peroral administration at dose 100 mg/kg. It is filed as functional. Conditions: route oral. The method in brief:
as §1

The subject of experiment [15] is Mus musculus. Description: Tested for its ability to inhibit the incorporation of [5-3H]-mevalonolactone into cholesterol by in vivo mouse assay by peroral administration not active at dose 40 mg/kg; NA = Not active. In kind it is functional, organism-based. Further details: dose 40 mg/kg. A digest of the protocol:
as §1

`C=C(CCC12OC(C(=O)O)C(O)(C(=O)O)C(C(=O)O)(O1)[C@H](O/C(S)=N/C(C)C)[C@H]2O)[C@@H](OC(C)=O)[C@H](C)Cc1ccccc1` (stereo partly drawn) showed a 50% effective dose (ED50) in [1] of over 6 mg/kg. The Relative activity in experiment [2] stood at 0.01. Moreover, in the experiment on Mus musculus [3], testing at 6 mg/kg gave an inhibition in vivo of 9%.
Turning to `C=C(CCC12OC(C(=O)O)C(O)(C(=O)O)C(C(=O)O)(O1)[C@H](OC(=O)OCCCCCCCCCCCC)[C@H]2O)[C@@H](OC(C)=O)[C@H](C)Cc1ccccc1` (stereo partly drawn), the Relative activity with HepG2 [4] turned out to be 4.36; in experiment [2], 0.47. This compound came in with an inhibition at 40 mg/kg with Mus musculus [5] of 5%. The figures for the IC50 with HepG2 [6] and at Squalene synthase were 1900 nM and 0.19 nM, respectively.
In the case of `C=C(CCC12OC(C(=O)O)C(O)(C(=O)O)C(C(=O)O)(O1)[C@H](OC(=O)CCCCCCCCCCC)[C@H]2O)[C@@H](OC(C)=O)[C@H](C)Cc1ccccc1` (stereo partly drawn), the MFC in the experiment with Aspergillus fumigatus stood at 8 µg/mL (≈ 11.1 µM); in the experiment on Candida albicans [8], 4 µg/mL (≈ 5.55 µM); against Candida tropicalis, 8 µg/mL (≈ 11.1 µM); in the experiment on Candida albicans [10] it was 8 µg/mL (≈ 11.1 µM); against Trichophyton benhamiae it was 4 µg/mL (≈ 5.55 µM); with Candida parapsilosis, 8 µg/mL (≈ 11.1 µM). Besides, the MFC against Cryptococcus neoformans [11] stood at 2 µg/mL (≈ 2.77 µM); in the experiment with Cryptococcus neoformans [12], 0.12 µg/mL (≈ 0.166 µM). For the same compound, the figures for the Relative activity (in experiment [7]; in the experiment on HepG2 [4]; in [9]) were 0.29, 3.24 and 3.13, respectively. Also, the 50% inhibitory concentration (IC50) in the experiment with HepG2 [6] is 1700 nM; against Squalene synthase it was 0.8 nM. Further, the inhibition in vivo at 40 mg/kg with Mus musculus [13] amounted to 20%.
For the compound `C=C(CCC12OC(C(=O)O)C(O)(C(=O)O)C(C(=O)O)(O1)[C@H](OC(=O)/C=C/[C@@H](C)C[C@@H](C)CC)[C@H]2O)[C@@H](OC(C)=O)[C@H](C)Cc1ccccc1` (stereo partly drawn) [ZARAGOZIC ACID A], the inhibition in vivo at 100 mg/kg with Mus musculus [14] stood at 50%. In addition, the MFC with Aspergillus fumigatus came out at 32 µg/mL (≈ 46.3 µM); in the experiment on Candida albicans [8], 16 µg/mL (≈ 23.2 µM); with Candida tropicalis, 2 µg/mL (≈ 2.9 µM); with Candida albicans [10] it was 8 µg/mL (≈ 11.6 µM); against Trichophyton benhamiae, 4 µg/mL (≈ 5.79 µM); against Candida parapsilosis, 8 µg/mL (≈ 11.6 µM). Moreover, the MFC against Cryptococcus neoformans [11] and against Cryptococcus neoformans [12] was 1 µg/mL (≈ 1.45 µM) throughout. In addition, the IC50 with HepG2 [6] worked out at 6000 nM. The inhibition entry in the experiment on Mus musculus [15] is “inactive”.

For orientation: ED50 means the dose that gives a 50% effect, or the effect in half of the subjects. In general, inhibition in vivo refers to the change of the read-out against control, counted positive when it falls. In general, inhibition refers to the percentage by which the read-out fell short of the control. Usually IC50 stands for the concentration needed to halve the response being measured. Higher therefore signals weaker potency.
